Kd and Activity data for three compounds are collected here from ChEMBL document CHEMBL1145382, “Novel ergopeptides as dual ligands for adenosine and dopamine receptors” (J Med Chem, 2007).

Structures are written as SMILES. The source made the active and inactive calls. The rule behind the calls is not given here.

For experiment [1], the target named is T1, Adenosine receptor A2a (Homo sapiens, UniProt P29274). Description: Displacement of [3H]CGS 21680 from adenosine A2A receptor in lamb striatum membrane after 2 hrs. Type of experiment: cell membranes, Ovis aries. Particulars: target entry is the homologue from another species. In short, it runs like this:
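Lamb striatal membranes (0.5 mg protein/mL), 22 °C, 50 mM Tris-HCl pH 7.4, with increasing ergopeptide concentrations. Conditions per receptor: D1 1.2 nM [3H]SCH 23390, 1 mM dopamine nonspecific. D2 0.9 nM [3H]YM 09151-2, 100 µM raclopride nonspecific. A1 2.2 nM [3H]R-PIA, 10 mM MgCl2, 0.2 U/mL ADA, 50 µM R-PIA nonspecific. A2A 20.1 nM [3H]CGS 21680, 10 mM MgCl2, 2 U/mL ADA, 1 mM CGS 21680 nonspecific. Filtration, scintillation counting. KD by nonlinear one- or two-site fit. Three to six determinations.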

Experiment [2] addresses D(1A) dopamine receptor (Homo sapiens) (UniProt P21728). Description: Displacement of [3H]SCH 23390 from dopamine D1 receptor in lamb striatum membrane at 50 uM after 1 hr. Type of experiment: cell membranes. To be noted: Ovis aries, target entry is the homologue from another species. The method in brief:
(§1)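 Single-concentration screen at 50 µM ergopeptide on lamb striatal membranes (0.5 mg protein/mL), 22 °C, 50 mM Tris-HCl pH 7.4. Radioligands: [3H]SCH 23390 1.2 nM (D1), [3H]YM 09151-2 0.9 nM (D2), [3H]R-PIA 2.2 nM (A1, with MgCl2 and ADA), [3H]CGS 21680 20.1 nM (A2A, with MgCl2 and ADA). Specific binding displaced, after filtration and scintillation counting.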

The target in experiment [3] is D(2) dopamine receptor (Homo sapiens) (UniProt P14416). Description: Displacement of [3H]YM 09151-2 from dopamine D2 receptor in lamb striatum membrane at 50 uM after 2 hrs. To be noted: Ovis aries, target entry is the homologue from another species. It counts as cell membranes. In short, it runs like this: as §1
In general terms: In a radioligand displacement assay an active substance lowers the binding of a labelled ligand.

Experiment [4] concerns the target T2, Adenosine receptor A1 (Homo sapiens) (UniProt P30542).
T2 sequence (whole entry): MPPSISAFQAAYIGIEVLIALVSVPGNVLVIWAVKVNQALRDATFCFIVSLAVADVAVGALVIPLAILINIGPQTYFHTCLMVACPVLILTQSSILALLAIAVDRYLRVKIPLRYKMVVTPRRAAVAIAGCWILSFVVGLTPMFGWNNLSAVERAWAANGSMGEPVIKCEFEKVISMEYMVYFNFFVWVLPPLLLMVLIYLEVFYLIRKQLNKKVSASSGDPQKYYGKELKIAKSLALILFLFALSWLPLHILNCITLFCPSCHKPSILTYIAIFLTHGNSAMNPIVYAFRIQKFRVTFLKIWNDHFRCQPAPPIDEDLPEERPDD
Description: Displacement of [3H]R-PIA from adenosine A1 receptor in lamb striatum membrane at 50 uM after 1 hr. Type of experiment: cell membranes. Particulars: Ovis aries, target entry is the homologue from another species. The method in brief: as §1

Experiment [5] deals with T1, Adenosine receptor A2a. Description: Displacement of [3H]CGS 21680 from adenosine A2A receptor in lamb striatum membrane at 50 uM after 2 hrs. Type of experiment: cell membranes. To be noted: Ovis aries, target entry is the homologue from another species. In short, it runs like this:
as §1

Experiment [6] deals with D(2) dopamine receptor (Homo sapiens) (UniProt P14416). In words: Agonist activity at dopamine D2 receptor in SH-SY5Y cells assessed as inhibition of forskolin-activated intracellular cAMP production at 50 uM. It counts as functional, cell-based. In short, it runs like this: (§2)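 SH-SY5Y cells expressing human D2LR, preincubated 5-10 min at 22 °C with 5 µM ZM to block A2AR. Then 50 µM zardaverine, 10 µM forskolin, and 50 µM ergopeptide, with or without 150 nM quinpirole or 50 µM raclopride. 35 min total. cAMP by enzyme immunoassay. Three to six determinations, t test.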
(Cyclic AMP is a second messenger, typically raised through Gs and lowered through Gi signalling.)

For experiment [7], the target named is T2, Adenosine receptor A1 (Homo sapiens). Description: Agonist activity at adenosine A1 receptor transfected in mouse L(tk-) cells assessed as decrease in forskolin-induced cAMP levels. It counts as functional, cell-based. In short, it runs like this: (§3)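 Mouse Ltk- fibroblasts cotransfected with human A1R and D1R, preincubated 5-10 min at 22 °C with 50 µM SCH to block D1R. Then 50 µM zardaverine, 10 µM forskolin, and 50 µM ergopeptide, with or without 20 nM R-PIA or 50 µM DPCPX. 35 min total. cAMP by enzyme immunoassay. Three to six determinations.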

Experiment [8] has the same target. Description: Antagonist activity at adenosine A1 receptor transfected in mouse L(tk-) cells assessed as inhibition of R-PIA-induced decrease in forskolin-induced cAMP levels. Type of experiment: functional, cell-based. The method in brief: as §3
Experiment [9] has as its target T1, Adenosine receptor A2a. Description: Agonist activity at adenosine A2A receptor in SH-SY5Y cells assessed as CGS-induced intracellular cAMP production at 50 uM. Type of experiment: functional, cell-based. The method in brief: (§4)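 SH-SY5Y neuroblastoma cells, endogenous A2AR, stably carrying human D2LR. Serum-starved 12-16 h, in HBSS with 50 µM zardaverine for 10 min, then 50 µM ergopeptide, alone or with the A2AR agonist CGS. 35 min total incubation. cAMP by competitive enzyme immunoassay. Three to six determinations, Student's t test.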

Experiment [10] has as its target D(1A) dopamine receptor (Homo sapiens) (UniProt P21728). In words: Agonist activity at dopamine D1 receptor transfected in mouse L(tk-) cells assessed as stimulation of cAMP levels. It counts as functional, cell-based. The method in brief: (§5)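 Mouse Ltk- fibroblasts cotransfected with human A1R and D1R, serum-starved 12-16 h. In HBSS with 50 µM zardaverine, then 50 µM ergopeptide, with or without 20 nM SKF or 50 µM SCH. 35 min total incubation. cAMP by competitive enzyme immunoassay. Three to six determinations, t test.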

Experiment [11] shares this target. In words: Antagonist activity at dopamine D1 receptor transfected in mouse L(tk-) cells assessed as inhibition of SKF-induced stimulation of forskolin-induced cAMP levels. Type of experiment: functional, cell-based. The method in brief:
as §5

Experiment [12] has as its target T1, Adenosine receptor A2a. Description: Antagonist activity at adenosine A2A receptor in SH-SY5Y cells assessed as CGS-induced intracellular cAMP production at 50 uM. It counts as functional, cell-based. The method in brief: as §4
The target of experiment [13] is D(2) dopamine receptor (Homo sapiens) (UniProt P14416). Description: Antagonist activity at dopamine D2 receptor in SH-SY5Y cells assessed as effect on forskolin-activated intracellular cAMP production at 50 uM. Type of experiment: functional, cell-based. The method in brief: as §2

Chain of D(2) dopamine receptor (Homo sapiens) (P14416 whole entry): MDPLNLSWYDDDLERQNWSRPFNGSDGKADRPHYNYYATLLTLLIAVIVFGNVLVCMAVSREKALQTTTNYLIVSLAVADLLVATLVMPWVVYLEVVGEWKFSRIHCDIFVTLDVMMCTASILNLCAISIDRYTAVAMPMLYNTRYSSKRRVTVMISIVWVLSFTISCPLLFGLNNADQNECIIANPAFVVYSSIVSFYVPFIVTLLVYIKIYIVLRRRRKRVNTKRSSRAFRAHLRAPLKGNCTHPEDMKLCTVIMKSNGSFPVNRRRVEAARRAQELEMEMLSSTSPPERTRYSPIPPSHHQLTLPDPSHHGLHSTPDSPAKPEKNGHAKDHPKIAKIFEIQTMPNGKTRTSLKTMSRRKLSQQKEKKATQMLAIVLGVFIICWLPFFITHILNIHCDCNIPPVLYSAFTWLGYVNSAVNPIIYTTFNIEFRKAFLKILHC
T1 sequence (P29274 whole entry): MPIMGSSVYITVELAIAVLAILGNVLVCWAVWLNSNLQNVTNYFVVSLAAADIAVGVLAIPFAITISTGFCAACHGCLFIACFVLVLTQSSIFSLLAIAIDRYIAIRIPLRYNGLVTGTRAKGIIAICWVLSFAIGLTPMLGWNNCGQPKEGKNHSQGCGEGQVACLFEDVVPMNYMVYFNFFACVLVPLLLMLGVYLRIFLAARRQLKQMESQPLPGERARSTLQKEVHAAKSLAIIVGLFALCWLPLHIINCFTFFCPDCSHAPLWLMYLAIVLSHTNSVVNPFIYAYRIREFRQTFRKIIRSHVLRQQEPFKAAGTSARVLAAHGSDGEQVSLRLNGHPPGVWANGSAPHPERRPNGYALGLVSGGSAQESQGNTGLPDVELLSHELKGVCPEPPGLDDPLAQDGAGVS
Chain of D(1A) dopamine receptor (Homo sapiens) (P21728 whole entry): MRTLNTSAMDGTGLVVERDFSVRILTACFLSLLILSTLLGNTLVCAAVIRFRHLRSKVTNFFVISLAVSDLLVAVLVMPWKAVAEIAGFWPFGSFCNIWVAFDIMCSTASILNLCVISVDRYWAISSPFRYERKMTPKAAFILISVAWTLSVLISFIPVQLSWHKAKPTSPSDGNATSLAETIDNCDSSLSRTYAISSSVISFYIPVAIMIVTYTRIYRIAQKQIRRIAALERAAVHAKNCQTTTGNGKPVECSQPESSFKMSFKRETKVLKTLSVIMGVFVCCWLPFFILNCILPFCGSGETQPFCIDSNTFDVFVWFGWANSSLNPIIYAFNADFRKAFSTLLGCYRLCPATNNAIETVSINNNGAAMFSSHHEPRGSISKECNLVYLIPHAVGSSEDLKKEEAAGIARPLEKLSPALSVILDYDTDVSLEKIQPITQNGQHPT

A word on the Kd: it is a measure of binding affinity in units of concentration. The low end stands for higher affinity, the high end for lower affinity. As to `CN1C[C@H](C(=O)N[C@@H](CCC2CCCCC2)C(=O)N[C@@H](Cc2ccc(F)cc2)C(=O)N2CCC[C@H]2C(N)=O)C=C2c3cccc4[nH]cc(c34)C[C@H]21`, the Kd at Adenosine receptor A2a [1] was 33 µM. Also, the Activity (in [2]; in experiment [3]; in experiment [4]; on Adenosine receptor A2a [5]) was below 40% in each case. Moreover, the result in [6], in experiment [8] and in experiment [10] was Active. Moreover, the result (in [7]; on Adenosine receptor A2a [9]; in experiment [11]) was inactive.
`CC(C)[C@H](NC(=O)[C@@H]1C=C2c3cccc4[nH]cc(c34)C[C@H]2N(C)C1)C(=O)N[C@@H](CCC1CCCCC1)C(=O)N1CCCC(C(N)=O)C1` (some centres undefined) showed a Kd on Adenosine receptor A2a [1] of 50 µM. The Activity (in experiment [2]; in experiment [3]; in experiment [4]; on Adenosine receptor A2a [5]) was below 40% in each case. Further, the outcome (at Adenosine receptor A2a [12]; in experiment [8]; in experiment [13]; in [10]) was Active. For the same compound, the outcome (in [7]; at Adenosine receptor A2a [9]; in experiment [11]) was inactive.
As for `CC(C)[C@H](NC(=O)[C@@H]1C=C2c3cccc4[nH]cc(c34)C[C@H]2N(C)C1)C(=O)N[C@@H](CCC1CCCCC1)C(=O)N1c2ccccc2C[C@H]1C(N)=O`, the affinity on Adenosine receptor A2a [1], expressed as Kd, was 25 µM. Besides, the Activity (in [2]; in experiment [3]; in experiment [4]; at Adenosine receptor A2a [5]) was below 40% in each case. Besides, the result (in [7]; at Adenosine receptor A2a [9]; in experiment [11]) was inactive. Besides, the outcome in [8], in experiment [13] and in experiment [10] was Active.
